Screening data: PubChem BioAssay, Broad Institute
A selection: hits, their analogues and other compounds. The true share with any hit is near 1.3%.
RAD52 anneal inh: RAD52 (human) annealing inhibition; recombinant RAD52 DNA annealing, FRET fluorescence; AID 651710; 360,000 compounds, 0.46% hits; inhibition, % at 18.7 µM;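 active means every replicate showing at least 50% inhibition; inconclusive means mean inhibition at least 50% but not in every replicate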
Target sequence (P43351 whole entry, looked up): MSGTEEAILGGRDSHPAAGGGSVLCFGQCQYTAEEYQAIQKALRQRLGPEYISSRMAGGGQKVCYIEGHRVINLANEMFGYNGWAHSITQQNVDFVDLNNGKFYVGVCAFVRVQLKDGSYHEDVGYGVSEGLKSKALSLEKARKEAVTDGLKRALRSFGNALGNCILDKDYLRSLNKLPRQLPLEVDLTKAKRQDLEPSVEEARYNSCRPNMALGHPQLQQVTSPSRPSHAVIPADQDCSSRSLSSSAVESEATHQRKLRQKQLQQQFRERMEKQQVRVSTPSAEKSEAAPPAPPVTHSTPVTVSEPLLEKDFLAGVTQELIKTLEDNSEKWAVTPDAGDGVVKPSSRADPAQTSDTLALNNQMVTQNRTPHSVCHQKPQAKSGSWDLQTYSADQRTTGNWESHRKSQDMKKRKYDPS
MLL AF4-AF9 inh: inhibitors of human MLL-AF4/AF9 interaction; AlphaScreen, biotin-AF4 peptide binding to FLAG-AF9; inhibition, % at 10 µM; AID 651704; 350,000 compounds, 0.47% hits;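 active means every replicate reaching a set inhibition limit, whatever the replicate mean, cut at about 25% in these data; inconclusive means mean inhibition reaches that limit but some replicates miss it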;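 further: 0% = plate neutral control median and 100% = total signal loss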
RAD54 inh: RAD54 (human) branch migration inhibition | RAD54 Holliday junction branch migration, FAM/BHQ fluorescence | inhibition, % at 10.4 µM | 360,000 compounds, 0.14% hits | AID 602329;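 active means mean normalized replicate activity at least 40 and at least half of replicates scoring 40 or more; inconclusive means only one of the two criteria met; inactive means mean below 40 and under half of replicates reaching 40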;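 further: 0% = median of neutral control wells and 100% = median of positive control wells; inhibitors cause a drop in the FAM fluorescence signal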
S100A4 MyoIIA: blocks human S100A4 binding to myosin IIA peptide | AID 652163 | 360,000 compounds, 0.14% hits | S100A4/TAMRA-MyoIIA peptide fluorescence polarization | inhibition, % at 10.7 µM | P26447;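 active means mean inhibition of at least 70% across replicates, with every replicate also reaching that level; inconclusive means mean inhibition reaches 70% but some replicates fall short; inactive means mean inhibition below 70%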
Target sequence (P26447 whole entry, looked up): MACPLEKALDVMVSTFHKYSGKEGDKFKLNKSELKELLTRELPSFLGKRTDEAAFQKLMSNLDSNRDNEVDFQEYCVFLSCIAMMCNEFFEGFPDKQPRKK
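Compound dosing: one dose per compound; test system: human S100A4 monomer with TAMRA-labelled myosin IIA peptide; probe or stimulus: TAMRA-labelled myosin IIA heavy-chain peptide probe, 5 nM; medium: HEPES buffer with Ca2+, pH 7.2; schedule: 5 min incubation before reading; benchmarks: neutral control DMSO, positive control TFP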
GSIS activator: GLuc luminescence reporter in INS-1E cells, primary screen for activators of glucose-dependent secretion of insulin; INS-1E GLuc reporter insulin secretion, 2-3 h; activation, % at 16.6 µM; 370,000 compounds, 0.61% hits;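 active means lowest replicate activation of at least 40%, so every replicate reaches that level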;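 further: 0% = median of neutral control wells and 100% = median of IBMX positive control wells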
DNA binder FP: counter-screen for RAD52 inhibitors: DNA binding compounds. shares compounds with RAD52 anneal inh. Salmon sperm DNA/acridine orange FP displacement. AC50, µM. 1,000 compounds, 8% hits. AID 652128;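 active means fitted half-maximal concentration for signal loss at or below twice the highest dose tested, in every separate run, actives reach about 64 µM in these data; inconclusive means runs disagree, or flat partial signal loss, or poor fit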
Numbers without * were called inactive; i = inactive; u = inconclusive; x = no result shown.

SMILES	RAD52 anneal inh	MLL AF4-AF9 inh	RAD54 inh	S100A4 MyoIIA	GSIS activator	DNA binder FP
COc1ccc(N)cc1CN1CCN(c2ncc(Cc3ccccc3)cn2)CC1	-9.6	x	x	-5.8	x	x
CCCCCCCCCCCCOC(=O)C[N+](C)(C)C	50.0*	4.1	x	1.7	-15.1	i
O=C(CN1CCCCC1)Nc1ccc(N2CCCCCC2)cc1	61.7*	31.0*	x	3.4	-9.0	i
CN1CCN(c2ccc(NC(=O)c3ccc(-c4ccccc4F)o3)cc2)CC1	10.3	6.7	24.2	-10.3	-20.6	i
C[C@@H]1CN([C@@H](C)CO)S(=O)(=O)c2ccc(/C=C/c3ccccc3)cc2O[C@@H]1CN(C)CC1CC1	16.3	23.9	0.1	-0.9	5.2	x
Nc1ccc2nc(CCCO)[nH]c2c1	93.2*	12.7	35.8	-18.7	-20.2	i
Cc1cc(N2CCC(N(C)C3CCCC3)CC2)nc2cc(O)ccc12	103.0*	1.4	44.9	-29.2	x	i
CCCCCCCCCCOC(=O)Cn1c(COc2cccc(C)c2)[n+](C)c2ccccc21	79.5*	13.2	52.1*	0.9	171.4*	u
C[C@@H]1CCCCO[C@H](CN(C)S(=O)(=O)c2ccc(F)cc2)[C@@H](C)CN([C@H](C)CO)C(=O)c2cc(NS(=O)(=O)c3ccccc3)ccc2O1	25.1	-0.7	10.5	0.8	-0.3	x
Cc1ccc(S(=O)(=O)Nc2ccc3c(c2)CC(=O)N([C@@H](C)CO)C[C@H](C)[C@@H](CN(C)C(=O)NC(C)C)O3)cc1	11.5	-1.8	3.5	-1.0	5.5	x
COCC(=O)N(C)C[C@@H]1Oc2cc(C3=CCCC3)ccc2S(=O)(=O)N([C@H](C)CO)C[C@H]1C	-1.5	-3.3	2.6	6.6	13.5	x
COc1cc2ccccc2cc1C(=O)N(CCN(C)C)c1nc2c(C)cccc2s1	54.7*	15.4	5.1	-0.2	-20.3	i
COc1ccc(-c2cc(CNc3nc(NCc4ccccc4OC)nc4ccsc34)on2)cc1	61.4*	1.5	-1.8	-0.4	16.7	i
CN1CCc2c(sc(N)c2C(=O)O)C1	74.1*	u	x	11.2	8.2	i
CCOC(=O)c1cn(C[C@H](Cc2ccccc2)NC(=O)N[C@H](CO)CCc2oc(C(C)=O)c(C(=O)OC)c2C(=O)OC)nn1	4.4	-2.8	0.1	-33.8	x	x
C#CCOCCOCCOCCNc1nc(N2CCN(C(=O)[C@H](CCCCN)n3cc(CN)nn3)CC2)nc(N2CCN(C(=O)[C@H](CCCCN)n3cc([C@@H](N)[C@H](C)CC)nn3)CC2)n1	72.1*	64.2*	79.2*	-7.8	1.0	37.2µM*
COc1ccc(NC(=O)Nc2ccc3c(c2)C(=O)N([C@@H](C)CO)C[C@@H](C)[C@@H](CN(C)C(=O)Nc2ccc(OC)cc2)OCCCC[C@@H](C)O3)cc1	11.5	-3.0	-6.3	-10.7	-17.0	x
CN1CCN(c2nc(-c3ccc(Cl)s3)cs2)CC1	51.4*	14.1	x	3.3	3.1	i
Cc1ccccc1NC(=O)COC(=O)c1ccc(S(C)(=O)=O)c([N+](=O)[O-])c1	-5.9	-1.1	-3.1	-2.3	4.6	x
COc1ccc2c3c(n(C)c2c1)[C@@H](CO)N(C(=O)c1ccc(F)cc1)CC31CN(CC2CC2)C1	5.7	0.4	x	-0.1	-8.6	x
COc1ccc(/C=N/Nc2cc(C)nc3c(C)cccc23)cc1	80.4*	13.9	61.0*	-4.0	0.6	u
CN1CCN(CCCNC(=O)c2cc3c(=O)n(C)c4ccccc4c3s2)CC1	62.3*	-3.8	63.5*	-0.7	x	i
CCS(=O)(=O)Nc1ccc2c(c1)C(=O)N(C)C[C@@H](OC)[C@H](C)CN(C(C)=O)[C@@H](C)CO2	0.6	1.5	7.6	-2.1	8.2	x
CCOC(=O)c1c(NC(=O)c2ccccc2N(C)S(=O)(=O)c2ccccc2)sc2c1CCCC2	-1.3	1.2	-1.3	5.3	1.6	x
N#CCCn1cc(C=C(C#N)C#N)c(-c2ccc(Cl)cc2)n1	-81.7	0.4	x	-2.2	29.8	x
SMILES	RAD52 anneal inh	MLL AF4-AF9 inh	RAD54 inh	S100A4 MyoIIA	GSIS activator	DNA binder FP
OC1CC2CCC(C1)N2CCCN1c2ccccc2Sc2ccc(Cl)cc21 (centres undefined)	90.5*	19.3	18.4	1.0	-33.1	i
Cc1cc(OCCCN2CCC(C(O)(c3ccccc3)c3ccccc3)CC2)ccc1Br	54.7*	0.9	x	4.4	476.8*	i
CN(C)CCCNC(=S)N(CCN(C)C)Cc1cc2cc3c(cc2[nH]c1=O)OCCO3	83.9*	4.0	28.8	2.0	-3.0	i
CSc1ccc2c(c1)C(N1CCN(C)CC1)Cc1ccccc1S2 (centres undefined)	52.0*	18.9	18.9	-5.1	28.7	i
CC(C)Oc1ccc(C(=O)CCN2CCCCC2)cc1	x	x	-12.6	x	x	x
CCOc1ccc2c(C)nc(NC3=NC(C)(C)C=C(C)N3)nc2c1	91.1*	x	39.0	-4.0	x	i
C[C@@H](c1ccccc1)N1C[C@H](COCc2ccccc2)Oc2cc(N3CC[C@H](N(C)C)C3)ccc2S1(=O)=O	51.8*	25.9*	x	-5.5	-2.9	i
CCN1CCN(c2nc(Nc3ccc(NC(C)=O)cc3)nc(Nc3ccc(NC(C)=O)cc3)n2)CC1	73.2*	7.4	x	-2.3	5.3	i
CCCCCC[N+](C)(C)CC/C=C1/c2ccccc2Sc2ccc(Cl)cc21	63.0*	21.6	x	-2.0	-2.8	i
CO[C@@H]1CN(C)C(=O)c2cc(NS(=O)(=O)CC(F)(F)F)ccc2OC[C@H](C)N(Cc2cccnc2)C[C@H]1C	3.2	2.1	5.1	0.6	1.3	x
CCCNC(=O)[C@@H]1[C@@H](CO)[C@@H]2Cn3c(ccc(-c4ccc(F)cc4)c3=O)[C@H]1N2C	0.5	-1.6	-5.6	0.7	-1.1	x
C[C@H]1CCCCO[C@@H](CN(C)Cc2ccc3c(c2)OCO3)[C@@H](C)CN([C@@H](C)CO)C(=O)c2cc(N(C)C)ccc2O1	7.1	20.1	-5.5	6.7	13.8	x
COc1ccc(NC(=S)NC23CN4CN(CN(C4)C2)C3)c(OC)c1	86.4*	19.4	x	-3.2	8.8	i
CC[N+](CC)(CC)CCCCOc1ccc2c(c1)C(=O)c1cc(OCCCC[N+](CC)(CC)CC)ccc1-2	102.2*	0.3	98.9*	2.2	16.8	21.2µM*
CCc1cccc(CC)c1NC(=O)COC(=O)c1cccc(S(=O)(=O)N2CCc3ccccc3C2)c1	-9.2	-1.9	x	6.4	x	x
CCC(C)(C)c1ccc(OCCCC[n+]2cccc(C)c2)c(C(C)(C)CC)c1	76.4*	12.5	x	5.2	184.6*	i
COc1cc2nc(N(CCCN(C)C)C(=O)c3ccc(S(=O)(=O)N4CCc5ccccc54)cc3)sc2cc1OC	69.9*	9.4	14.8	0.5	-55.9	i
COc1cc2[nH]c(=O)c(C(=O)NCCCN3CCOCC3)c(O)c2cc1OC	66.8*	-1.7	x	-1.1	6.9	i
COc1cccc(CN2[C@@H]3CN(C(=O)c4ccncc4)c4ccccc4[C@@H]3[C@@H]2CO)c1	-12.0	-1.2	2.2	4.7	5.8	x
